The assay relates to SK-MEL-5 viability, ATP luminescence (CellTiter-Glo), 24 h. The assay can be described thus: ATP-based cytotoxicity in parental melanoma cells – cell-based, CellTiter-Glo, dry powder samples, set 2, orthogonal assay for MITF inhibitor project, dose response (AID 624289). The procedure, abridged:
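system = SK-MEL-5 human melanoma cells, parental line of primary-screen reporter | input = 3000 SK-MEL-5 cells per well | buffer or medium = phenol red-free growth medium | dosing = pinned compound dose series | times = 24 h compound treatment at 37 °C, 5 min read delay | signal = ATP luminescence, CellTiter-Glo | measure = cell viability inferred from cellular ATP level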
(Cellular ATP, detected with luciferase, serves as a proxy for viable cell number.)

We go through 44 compounds from PubChem BioAssay AID624289 (Broad Institute, 2012).

SMILES strings stand for the structures. “And” between values parts separate entries of the source, which are not always exact repeats. Equal entries are not always repeated. The source made the active and inactive calls.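 How the source made its calls: active means compounds lowering cell ATP signal with a fitted AC50 no higher than twice the top tested dose; inconclusive means flat curve with 30 to 70% signal loss, or poor fit; inactive means the rest.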

In general, AC50 refers to the concentration at which the activity in the assay is half-maximal. On to `CCN(CC)CCCCNC1=C(Nc2ccccc2)C(=O)c2ccccc2C1=O`, for which the AC50 is 33.2 µM.

For `O=C(NC1=C(N2CCSCC2)C(=O)c2ccccc2C1=O)c1ccc(Br)cc1`, the concentration at half-maximal activity (AC50) is 28.1 µM.

With `O=C1C=C(Nc2ccccc2)C(=O)c2ccccc21`, the AC50 is 1.46 µM.

As for `CC(=O)NC1=C(c2ccc(Oc3ccccc3)cc2)C(=O)c2ccccc2C1=O`, the AC50 was 14.2 µM.

For `CC(=O)NC1=C(c2ccc(Cl)cc2)C(=O)c2ccccc2C1=O`, the AC50 was 15.8 µM.

`COc1ccc(C2=C(NC(=O)c3ccc(OC)cc3-c3cccc(OC)c3)C(=O)c3ccccc3C2=O)cc1`: the AC50 is > 70 µM (inactive).

Regarding `CC(=O)N(C)C1=C(N2CCOCC2)C(=O)c2ccccc2C1=O`, the AC50 was 5.55 µM.

With `C=CCNC1=C(Cl)C(=O)c2ccccc2C1=O`, the AC50 was 5.18 µM and 7.1 µM.

On to `O=C(NC1=C(c2ccccc2)C(=O)c2ccccc2C1=O)c1ccccc1`, for which the AC50 is 20.6 µM.

Take `Cc1ccc(C(=O)NC2=C(c3ccccc3)C(=O)c3ccccc3C2=O)o1`: the concentration at half-maximal activity (AC50) is 19.3 µM.

In the case of `O=C(NC1=C(N2CCN(c3ccccc3)CC2)C(=O)c2ccccc2C1=O)c1ccccc1`, the AC50 is > 70 µM (inactive).

Consider `C=CCNC1=C(N(C)C(C)=O)C(=O)c2ccccc2C1=O`, for which the AC50 was 0.274 µM.

Consider `C=CCNC1=C(N2CCN(C)CC2)C(=O)c2ccccc2C1=O`, for which the AC50 is 20.1 µM.

For `CCN(CC)CCNC1=C(Nc2ccccc2)C(=O)c2ccccc2C1=O`, the AC50 is 36.4 µM.

Consider `O=C1C(NS(=O)(=O)c2ccc(Br)cc2)=C(N2CCCCC2)C(=O)c2ccccc21`, for which the AC50 was 32.6 µM.

In the case of `O=C(NC1=C(N2CCOCC2)C(=O)c2ccccc2C1=O)c1ccccc1`, the AC50 is 18.2 µM.

With `O=C1C(NS(=O)(=O)c2ccccc2)=C(N2CCOCC2)C(=O)c2ccccc21`, the AC50 is 19.4 µM.

As to `O=C1C(NS(=O)(=O)c2ccc(Br)cc2)=C(N2CCOCC2)C(=O)c2ccccc21`, the AC50 was 12.2 µM.

For the compound `CC(=O)N(C)C1=C(N2CCCCC2)C(=O)c2ccccc2C1=O`, the AC50 was 2.67 µM.

Consider `CN1CCN(C2=C(NS(=O)(=O)c3ccccc3)C(=O)c3ccccc3C2=O)CC1`, for which the AC50 was 11.1 µM.

For the compound `C=CCNC1=C(N2CCOCC2)C(=O)c2ccccc2C1=O`, the AC50 was 6.79 µM.

Consider `COc1ccc(S(=O)(=O)N(C(C)=O)c2ccc(OC(C)=O)c3ccccc23)cc1[N+](=O)[O-]`, for which the AC50 was 19.9 µM.

As for `COc1cccc(C2=C(NC(=O)c3ccccc3)C(=O)c3ccccc3C2=O)c1`, the AC50 was 19.1 µM.

Take `COc1ccc(C(=O)NC2=C(c3ccc(OC)cc3)C(=O)c3ccccc3C2=O)cc1`: the AC50 is 15 µM.

In the case of `CCN1CCN(C2=C(NS(=O)(=O)c3ccc(Br)s3)C(=O)c3ccccc3C2=O)CC1`, the AC50 was 26.1 µM.

Take `O=C(NC1=C(c2ccc(OC(F)(F)F)cc2)C(=O)c2ccccc2C1=O)c1ccco1`: the AC50 was 23.1 µM.

On to `C=CCNC1=C(NCCN(CC)CC)C(=O)c2ccccc2C1=O`, for which the AC50 was 9.17 µM.

`C[C@@H](NC1=C(Nc2ccccc2)C(=O)c2ccccc2C1=O)c1ccccc1`: the AC50 is > 70 µM (inactive).

Take `NC1=C(NC(=O)c2ccccc2)C(=O)c2ccccc2C1=O`: the AC50 is 10.1 µM.

Take `CCN(CC)CCCNC1=C(Nc2ccccc2)C(=O)c2ccccc2C1=O`: the AC50 is 21.1 µM.

On to `O=C1C(NS(=O)(=O)c2ccc(Br)cc2)=C(N2CCN(c3ccccc3)CC2)C(=O)c2ccccc21`, for which the AC50 is 25.2 µM.

As for `CN1CCN(C2=C(NC(=O)c3ccccc3)C(=O)c3ccccc3C2=O)CC1`, the AC50 is 5.15 µM.

Turning to `O=C1C(NS(=O)(=O)c2ccc(Br)s2)=C(N2CCSCC2)C(=O)c2ccccc21`, the AC50 is 29.1 µM.

For the compound `COc1cccc(-c2cc(C(=O)NC3=C(Cl)C(=O)c4ccccc4C3=O)ccc2OC)c1`, the AC50 was 22.4 µM.

Turning to `CCN1c2ccccc2NC2N=C(OC)C(c3ccccc3)C21` (centres undefined), the AC50 was 11.1 µM.

For the compound `CCN1CCN(C2=C(NC(=O)c3ccccc3)C(=O)c3ccccc3C2=O)CC1`, the AC50 was 5.2 µM.

As for `NC1=C(c2ccc(OC(F)(F)F)cc2)C(=O)c2ccccc2C1=O`, the AC50 was > 70 µM (inactive).

With `O=C1C(Nc2ccccc2)=C(N2CCCCC2)C(=O)c2ccccc21`, the AC50 is 8.69 µM.

Take `O=C(NC1=C(c2ccccc2)C(=O)c2ccccc2C1=O)c1ccc(Br)cc1`: the AC50 is 28.9 µM.

As for `CC(=O)NC1=C(c2ccccc2)C(=O)c2ccccc2C1=O`, the AC50 is 15.2 µM.

Consider `Cc1ccc(C(=O)NC2=C(c3ccc(OC(F)(F)F)cc3)C(=O)c3ccccc3C2=O)o1`, for which the half-maximal activity concentration (AC50) was 29.5 µM.

On to `C=CCNC1=C(NCCCN2CCOCC2)C(=O)c2ccccc2C1=O`, for which the AC50 was 33.1 µM.

For the compound `CC(=O)NC1=C(c2ccc3c(c2)oc2ccccc23)C(=O)c2ccccc2C1=O`, the AC50 was 17.4 µM.

As for `C=CCNC1=C(N2CCSCC2)C(=O)c2ccccc2C1=O`, the AC50 was 12.3 µM.
